The source of these data is ChEMBL document CHEMBL2321763, “The role of the acidity of N-heteroaryl sulfonamides as inhibitors of bcl-2 family protein-protein interactions” (ACS Med Chem Lett, 2013).

One data set has as its system Toledo. Description: Induction of apoptosis in human Toledo cells. It is filed as functional. The note with it: read-out: LD50 (the source's name).
The nature of data set [1]: Solubility of compound in fasted state simulated intestinal fluid.
The target of the next data set is Bcl-2-like protein 1 (Homo sapiens, UniProt Q07817). Description: Inhibition of Bcl-xL/BAK (unknown origin) interaction.
Sequence of Bcl-2-like protein 1 (Q07817 whole entry): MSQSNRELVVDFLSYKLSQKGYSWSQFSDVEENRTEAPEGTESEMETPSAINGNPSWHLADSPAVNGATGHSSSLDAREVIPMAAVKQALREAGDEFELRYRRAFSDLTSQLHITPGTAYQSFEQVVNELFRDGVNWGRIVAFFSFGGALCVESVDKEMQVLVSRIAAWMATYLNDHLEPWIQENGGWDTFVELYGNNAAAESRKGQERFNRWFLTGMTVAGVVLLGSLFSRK
Data set [2] addresses T1, Apoptosis regulator Bcl-2 (Homo sapiens, UniProt P10415). The data set is described as follows: Inhibition of Bcl-2/biotinylated BAK (unknown origin) interaction incubated for 1 hr by surface plasmon resonance analysis. In general terms: Surface plasmon resonance follows binding to a sensor surface in real time, without labels.
Data set [3] deals with T1, Apoptosis regulator Bcl-2. Description: Binding affinity to Bcl-2 (unknown origin) by surface plasmon resonance analysis.
Data set [4] in a line: Ratio of compound solubility to ABT-737 solubility in fasted state simulated intestinal fluid. It is filed as physicochemical. The note with it: simulated gi fluid.
The next data set has as its system Rattus norvegicus. The data set is described as follows: AUC in Sprague-Dawley rat at 1 mg/kg, iv. It is filed as ADME, organism-based, Plasma. More on the design: dose 1 mg/kg, route intravenous. The note with it: in vivo. In short, it runs like this:
(§1)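 Rats got a single 1 mg/kg iv dose for plasma clearance, AUC and Vdss, and a 10 mg/kg po dose for oral bioavailability (%F). The vehicle was a solution of either 10% PG, 5% cremophor EL and 85% citrate buffer, or 10% PG, Solutol and 40% water for injection.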

The nature of data set [5]: Volume of distribution at steady state in Sprague-Dawley rat at 1 mg/kg, iv and 10 mg/kg, po. The format is ADME, organism-based. The note with it: in vivo, read-out: Vdss. An outline of the steps: as §1
Data set [6] is described as follows: Clearance in Sprague-Dawley rat plasma at 1 mg/kg, iv. It is filed as ADME, organism-based. More on the design: dose 1 mg/kg, route intravenous. In short, it runs like this: as §1
Data set [7] is described as follows: Oral bioavailability in Sprague-Dawley rat at 10 mg/kg. The note with it: in vivo. It is filed as ADME, organism-based. An outline of the steps:
as §1

The structures appear in SMILES notation. Converted amounts (≈) assume the structure as drawn.

T1 sequence (P10415 whole entry): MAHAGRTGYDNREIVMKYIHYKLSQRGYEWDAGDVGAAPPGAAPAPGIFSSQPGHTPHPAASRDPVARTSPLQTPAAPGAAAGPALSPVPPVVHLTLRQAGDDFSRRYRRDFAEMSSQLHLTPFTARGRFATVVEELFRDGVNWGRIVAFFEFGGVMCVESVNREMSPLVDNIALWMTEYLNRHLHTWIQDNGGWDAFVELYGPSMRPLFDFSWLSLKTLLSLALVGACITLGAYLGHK

In general, solubility refers to the dissolved amount per volume that the medium holds. Usually IC50 stands for the concentration at which inhibition is half-maximal. A high value points to lower potency. For orientation: Kd means the equilibrium constant for the complex coming apart. Read a high Kd as weaker binding. As for `CN(C)CC[C@H](CSc1ccccc1)Nc1ccc(S(=O)(=O)Nc2ncnc3c2CCN(C2CCN(Cc4cc(F)ccc4-c4ccc(Cl)cc4)CC2)C3=O)cc1S(=O)(=O)C(F)(F)F`, the CC50 in the data set on Toledo was more than 30000 nM. This compound showed a solubility in [1] of 63 µM (≈ 60.5 µg/mL). Also, the IC50 at Bcl-2-like protein 1 worked out at 22 nM; in [2] it was 142 nM. For the same compound, in data set [3], the affinity, expressed as Kd, was 104 nM.

As to `CN(C)CC[C@H](CSc1ccccc1)Nc1ccc(S(=O)(=O)Nc2nc(Cl)nc3c2CCN(C2CCN(Cc4ccccc4-c4ccc(Cl)cc4)CC2)C3)cc1S(=O)(=O)C(F)(F)F`, the CC50 with Toledo came to 5370 nM. The compound also yielded a solubility in data set [1] of 22 µM (≈ 21.2 µg/mL). The IC50 against Bcl-2-like protein 1 was 20 nM; in data set [2], 32 nM. In [3], this compound registered a Kd of 17 nM.

With `CN(C)CC[C@H](CSc1ccccc1)Nc1ccc(S(=O)(=O)Nc2nc(C(F)(F)F)nc3c2CCN(C2CCN(Cc4ccccc4-c4ccc(Cl)cc4)CC2)C3)cc1S(=O)(=O)C(F)(F)F`, the CC50 in the data set with Toledo stood at 3900 nM. Besides, the solubility in data set [1] was 36 µM (≈ 35.9 µg/mL). Besides, the IC50 against Bcl-2-like protein 1 was determined as 62 nM; in [2], 46 nM. Further, the affinity in data set [3], expressed as Kd, was 10 nM.

Turning to `O=[N+]([O-])c1cc(S(=O)(=O)Nc2cccc3cc(N4CCN(Cc5ccccc5-c5ccc(Cl)cc5)CC4)ccc23)ccc1N[C@H](CCN1CCOCC1)CSc1ccccc1`, in the data set with Toledo, the CC50 is more than 30000 nM. The IC50 in [2] is more than 4000 nM.

Turning to `CN(C)CC[C@H](CSc1ccccc1)Nc1ccc(S(=O)(=O)Nc2cccc3cc(N4CCN(Cc5ccccc5-c5ccc(Cl)cc5)CC4)cnc23)cc1[N+](=O)[O-]`, the CC50 in the data set with Toledo is 3950 nM. Further, the solubility in data set [1] was 44 µM (≈ 36.8 µg/mL). The IC50 in data set [2] worked out at 68 nM.

`CN(C)CC[C@H](CSc1ccccc1)Nc1ccc(S(=O)(=O)Nc2nn(C)c3nc(N4CCN(Cc5ccccc5-c5ccc(Cl)cc5)CC4)ncc23)cc1[N+](=O)[O-]`: the CC50 in the data set with Toledo was more than 30000 nM. In [2], this compound came in with an IC50 of 8500 nM.

In the case of `CN(C)CC[C@H](CSc1ccccc1)Nc1ccc(S(=O)(=O)Nc2nnc3cc(N4CCN(Cc5ccccc5-c5ccc(Cl)cc5)CC4)cnn23)cc1[N+](=O)[O-]`, in data set [4], the Ratio is on record as 4. The CC50 in the data set on Toledo worked out at 4800 nM. The compound further came in with a solubility in data set [1] of 31 µM (≈ 25.7 µg/mL). In data set [2], this compound came in with an IC50 of 25 nM. In addition, the Kd in data set [3] was 8 nM.

Usually clearance stands for the volume of plasma or blood freed of the substance per unit of time. A low value points to inefficient removal. `CN(C)CC[C@H](CSc1ccccc1)Nc1ccc(S(=O)(=O)NC2=NS(=O)(=O)c3cc(N4CCN(Cc5ccccc5-c5ccc(Cl)cc5)CC4)ccc32)cc1[N+](=O)[O-]` gave an AUC in the data set on Rattus norvegicus of 761 nmol/h. The Vd in data set [5] is 0.09 L/kg. In data set [6], this compound came in with a clearance of 25 mL/min/kg. Moreover, the CC50 with Toledo was more than 30000 nM. The same compound gave a solubility in data set [1] of less than 5 µM. Also, half-maximal inhibition in data set [2] (IC50) was put at 17 nM. For the same compound, the Kd in data set [3] was 14 nM.

Take `O=S(=O)(Nc1nnc2n1CCN(C1CCN(Cc3ccccc3-c3ccc(Cl)cc3)CC1)C2)c1ccc(N[C@H](CCN2CCOCC2)CSc2ccccc2)c(S(=O)(=O)C(F)(F)F)c1`: the CC50 in the data set with Toledo is 15900 nM. In addition, the solubility in data set [1] is 9 µM (≈ 8.64 µg/mL). Moreover, half-maximal inhibition in data set [2] (IC50) was put at 317 nM.

For `O=S(=O)(Nc1ncnc2c1CN(C1CCN(Cc3ccccc3-c3ccc(Cl)cc3)CC1)C2)c1ccc(N[C@H](CCN2CCOCC2)CSc2ccccc2)c(S(=O)(=O)C(F)(F)F)c1`, the CC50 in the data set with Toledo was 107000 nM. This compound also displayed a solubility in data set [1] of 70 µM (≈ 67 µg/mL). Also, the midpoint of inhibition in [2], the IC50, lay at 740 nM.

Turning to `CN(C)CC[C@H](CSc1ccccc1)Nc1ccc(S(=O)(=O)Nc2nnc3n2CCN(C2CCN(Cc4ccccc4-c4ccc(Cl)cc4)CC2)CC3)cc1S(=O)(=O)C(F)(F)F`, in the data set with Toledo, the CC50 turned out to be 3470 nM. Further, the concentration in solution in [1] (solubility) came to 87 µM (≈ 81 µg/mL). In data set [2], the IC50 was 25 nM. This compound also had an equilibrium dissociation constant (Kd) in [3] of 5 nM.

The bioavailability is dose-corrected exposure relative to a reference, in per cent. Lower therefore signals little systemic uptake. For the compound `CN(C)CC[C@H](CSc1ccccc1)Nc1ccc(S(=O)(=O)Nc2ncnc3c2CCN(C2CCN(Cc4ccccc4-c4ccc(Cl)cc4)CC2)C3)cc1S(=O)(=O)C(F)(F)F`, the bioavailability in data set [7] was less than 5%. The same compound showed an AUC with Rattus norvegicus of 0.232 µM·h. In addition, in data set [5], the Vd worked out at 8.6 L/kg. Besides, in data set [6], the clearance was 68 mL/min/kg. Further, in the data set with Toledo, the CC50 was determined as 298 nM. Further, the concentration in solution in data set [1] (solubility) came to 64 µM (≈ 59.4 µg/mL). The IC50 on Bcl-2-like protein 1 amounted to 24 nM; in [2], 19 nM. The Kd in data set [3] stood at 7 nM.

For `CN(C)CC[C@H](CSc1ccccc1)Nc1ccc(S(=O)(=O)Nc2ncnc3c2CCN(C2CCN(Cc4cc(F)ccc4-c4ccc(Cl)cc4)CC2)C3)cc1S(=O)(=O)C(F)(F)F`, the CC50 in the data set with Toledo is 197 nM. The concentration in solution in data set [1] (solubility) was 25 µM (≈ 23.7 µg/mL). The IC50 against Bcl-2-like protein 1 worked out at 74 nM; in data set [2], 33 nM. Besides, binding in [3] was characterised by a dissociation constant (Kd) of 3 nM.

In the data set with Rattus norvegicus, `CC(c1ccccc1-c1ccc(Cl)cc1)N1CCC(N2CCc3c(ncnc3NS(=O)(=O)c3ccc(N[C@H](CCN(C)C)CSc4ccccc4)c(S(=O)(=O)C(F)(F)F)c3)C2)CC1` (some centres not stated) came in with an AUC of 0.19 µM·h. Further, the Vd in [5] came to 5.28 L/kg. The compound further had a clearance in [6] of 89 mL/min/kg. Also, the CC50 in the data set with Toledo came out at 113 nM. Besides, in data set [1], the concentration in solution (solubility) was 31 µM (≈ 29.2 µg/mL). The compound further returned an IC50 on Bcl-2-like protein 1 of 115 nM. Besides, the Kd in data set [3] is 2 nM.

With `CN(C)CC[C@H](CSc1ccccc1)Nc1ccc(S(=O)(=O)NC(=O)c2ccc(N3CCN(Cc4ccccc4-c4ccc(Cl)cc4)CC3)cc2)cc1[N+](=O)[O-]` [ABT 737], the CC50 in the data set with Toledo stood at 60 nM. The compound also displayed a solubility in data set [1] of 7 µM (≈ 5.69 µg/mL).
